Screening results deposited in PubChem BioAssay by The Scripps Research Institute Molecular Screening Center.
A selection: hits, their analogues and other compounds. The true share with any hit is near 2%.
ZTA counter = counter-screen for EBNA-1 inhibitors: inhibitors of Epstein-Barr virus ZTA; 320,000 compounds, 0.15% hits; inhibition, % at 11 µM; ZTA-DNA binding, fluorescence polarization; in the data active = inhibition above about 33%
Target sequence (P03206 whole entry, looked up): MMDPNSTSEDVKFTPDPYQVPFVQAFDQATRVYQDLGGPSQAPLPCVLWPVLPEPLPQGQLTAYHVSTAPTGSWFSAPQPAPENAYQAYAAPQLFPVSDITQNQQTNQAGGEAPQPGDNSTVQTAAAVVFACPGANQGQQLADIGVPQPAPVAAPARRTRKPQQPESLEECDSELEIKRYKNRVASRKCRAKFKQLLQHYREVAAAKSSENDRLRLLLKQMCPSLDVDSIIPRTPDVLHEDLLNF
GPR7 antagonist = human neuropeptides B/W receptor 1 antagonism; P48145; 290,000 compounds, 1.1% hits; AID 1861; inhibition, % at 4.4 µM; GPR7-expressing cells, fluorescence antagonist assay; in the data active = inhibition above about 16%, passing the limit was not always enough;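 note: cells stimulated with the agonist NPW; 0% = agonist with vehicle and 100% = vehicle without agonist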
Target sequence (P48145 whole entry, looked up): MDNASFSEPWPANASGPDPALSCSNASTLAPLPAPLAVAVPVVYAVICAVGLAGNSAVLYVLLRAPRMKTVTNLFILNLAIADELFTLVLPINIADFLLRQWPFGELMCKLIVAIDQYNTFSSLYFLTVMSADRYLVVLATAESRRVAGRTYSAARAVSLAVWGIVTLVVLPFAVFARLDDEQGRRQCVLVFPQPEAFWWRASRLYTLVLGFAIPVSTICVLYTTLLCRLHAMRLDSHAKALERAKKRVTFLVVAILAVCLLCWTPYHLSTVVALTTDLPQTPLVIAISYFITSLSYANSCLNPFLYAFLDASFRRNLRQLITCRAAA
NS3 helicase inh = blocks Hepatitis C virus NS3 helicase unwinding; NS3 helicase DNA unwinding, Cy5 molecular beacon fluorescence; AID 1800; 290,000 compounds, 0.56% hits; inhibition, % at 10.9 µM;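 active = inhibition above the mean of all tested compounds plus 3 SD, set per campaign, cut at about 35% in these data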;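 note: 0% = DMSO wells and 100% = thioflavine S control wells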
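Assay system: hepatitis C virus NS3 helicase domain fragment enzyme. Also added: annealed dual-labelled DNA beacon duplex, ATP-started. Timing: 1 h reaction at 25 °C, ATP-initiated. Technique: Cy5 fluorescence at 0 and 60 min, beacon hairpin quenching. Evaluation: % inhibition of unwinding. Replication: one well per compound.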
FID counter = displaces DNA intercalator in HCV helicase counter-screen. DNA fluorescent intercalator displacement, fluorescence. inhibition, % at 7.9 µM. 290,000 compounds, 0.17% hits; in the data active = inhibition above about 37%;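 note: 0% = vehicle and 100% = reference compound; higher means more ethidium bromide displaced from hairpin DNA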
EBNA-1 inhibitor = blocks EBNA-1 binding to DNA; EBNA-1 DNA binding, fluorescence polarization; inhibition, % at 14.8 µM; 300,000 compounds, 0.34% hits; AID 1950; in the data active = inhibition above about 28%
Starred values were filed as active, the others as inactive; · = no result given.

SMILES	ZTA counter	GPR7 antagonist	NS3 helicase inh	FID counter	EBNA-1 inhibitor
Cc1ccc(S(=O)(=O)N2[C@@H](c3ccccc3F)C(C(=O)O)=CC[C@H]2c2ccc(Cl)c(Cl)c2)cc1	12	·	·	·	14
Clc1cccc(CSc2nnc(-c3ccccn3)n2Cc2ccco2)c1	-5	21*	6	-39	-14
O=C1c2cccc(OCC(=O)N3CCCc4ccccc43)c2CCN1Cc1ccccc1	1	22*	-5	-34	-2
O=C(Cc1ccsc1)NNC(=O)c1cccc(Cl)c1	-5	-13	3	-6	11
CN(C)c1ccsc1C(=O)NNS(=O)(=O)c1ccc(Cl)cc1	-20	·	·	·	-6
CCOC(=O)C1CCN(CC(=O)Nc2c(C(=O)OC)[nH]c3ccc(Cl)cc23)CC1	5	18*	18	-9	-5
CC(=O)N1CCN(C(=O)COC(=O)CNC(=O)c2ccccc2C)CC1	5	·	·	·	0
CCOc1ccccc1NC(=O)c1cc(=O)c2ccccc2o1	-7	-7	-6	-6	13
COc1cc(-c2csc(NC3CCCCC3)n2)cc(OC)c1OC	-10	-12	-27	-9	0
COc1ccc(C2=NOC(Cn3nc(C(=O)NCc4ccccc4OC)cc3-c3ccccc3)C2)cc1 (stereo unspecified)	5	·	·	·	3
COc1cc2c(cc1OC)C(c1cc(Br)ccc1O)N(C(C)=O)CC2 (stereo unspecified)	-6	·	·	·	-6
CC(C)C1C(C#N)=C(N)SC(N)=C1C#N	18	-3	3	4	-10
O=c1ccc2cc(S(=O)(=O)N3CCN(c4ccc(Cl)cc4)CC3)ccc2o1	8	-8	-16	-8	10
COc1ccc(NS(=O)(=O)c2ccc(NS(=O)(=O)c3cccs3)cc2)cc1	3	15	-6	-1	2
O=C(Nc1ccccc1)c1cccc(S(=O)(=O)Oc2ccc([N+](=O)[O-])cc2)c1	-6	26*	-2	6	10
CCOc1ccc(/C=N/NC(=O)Cc2ccccc2)cc1CN1CC2CC(C1)c1cccc(=O)n1C2 (stereo unspecified)	-9	·	·	·	·
CCC(C)N(C(=O)CSc1nnc(C)n1C)C1CCS(=O)(=O)C1 (stereo unspecified)	14	·	·	·	4
C#CCOCCOCCOCCNc1nc(N2CCN(C(=O)[C@H](CCCCN)n3cc([C@@H](N)C(C)CC)nn3)CC2)nc(N2CCN(C(=O)[C@H](Cc3ccc(O)cc3)n3cc([C@@H](N)CC(C)C)nn3)CC2)n1 (stereo partly specified)	-2	-18	-68	49*	-8
COc1ccc(Cl)cc1N(C(=O)c1ccco1)C(C(=O)NC1CCCC1)c1ccncc1 (stereo unspecified)	4	17	-4	-31	-4
CCCOc1ccc(/C=N/NC(=O)c2ccc3c(c2)OCO3)c(OCCC)c1	-6	5	-2	-24	-13
O=C(CSc1nnnn1C1CC2CCC1C2)Nc1ccnc2ccccc12 (stereo unspecified)	14	23*	4	-16	-7
N#CC1=C2SCC(O)(c3ccccc3)N2C(=O)CC1c1cccs1 (stereo unspecified)	0	17*	-8	-9	4
O=C(c1cc(F)c(F)cc1Cl)N1CCCc2ccccc21	-10	3	7	-24	-7
COC(=O)c1ccc(CSc2nnc(N)s2)cc1	0	19*	10	2	1
Cc1cc(NC(=O)c2ccc3[nH]c(C)c(C)c3c2)ccn1	·	0	-13	37*	·
SMILES	ZTA counter	GPR7 antagonist	NS3 helicase inh	FID counter	EBNA-1 inhibitor
O=C(COC(=O)C1CC2C=CC1C2)Nc1ccccc1F (stereo unspecified)	9	-4	-7	-2	6
CCNCc1cc(Cl)c(OCc2ccccc2)c(OCC)c1	1	12	-20	21	-6
CCc1ccccc1NC(=S)N(CCCN1CCOCC1)Cc1ccccn1	82*	0	14	0	10
Nn1c(SCC(=O)Nc2ccc3c(c2)OCCO3)nnc1C(F)(F)F	8	14*	4	-4	2
COc1ccc(NC(=O)/C(Cl)=C(/Cl)S(=O)Cc2ccccc2)cn1 (stereo unspecified)	0	40*	1	-12	1
O=[N+]([O-])c1ccc(NCCOc2ccccc2Cl)nc1	1	16	8	8	6
CCC(C(=O)OC)n1cnc2c(nnn2-c2ccc(C)cc2)c1=O (stereo unspecified)	-9	-6	-2	-17	-11
O=C1NC(=Nc2ccc(Cl)cc2)/C(=C/c2ccco2)S1	-4	-4	13	-3	2
COCCN(Cc1ccc(F)cc1)C(=O)c1cc2ccccc2oc1=O	·	-12	8	-16	·
O=C(c1c[nH]c2ccccc12)N1CCN(Cc2ccccc2)CC1	3	18*	13	-13	-14
COc1ccc(Cl)cc1Nc1nc(N)c2ccccc2n1	4	10	-21	37*	7
CCN1CCCC1CNC(=O)C1CCN(Cc2nc(-c3cccc(Br)c3)oc2C)CC1 (stereo unspecified)	-21	-11	-35	39*	-9
CCCn1c(SCC(=O)c2cc(C)n(C3CC3)c2C)n[nH]c1=O	12	·	·	·	·
CCOC(=O)CC(NC(=O)CCS(=O)(=O)c1ccc2c(c1)n(C)c(=O)c(=O)n2C)c1ccc(C)cc1 (stereo unspecified)	16	3	-3	-21	2
C#CCOCCOCCOCCNc1nc(N2CCN(C(=O)[C@H]([C@@H](C)CC)n3cc([C@@H](N)Cc4ccc(O)cc4)nn3)CC2)nc(N2CCN(C(=O)[C@H](CCCCN)n3cc([C@@H](N)CC(C)C)nn3)CC2)n1	-13	-6	-57	45*	10
Cc1ccc(NC(=O)Nc2ccccc2)cc1[N+](=O)[O-]	-8	25*	-3	15	-9
CC1CCc2c(sc3[nH]c(=S)n(C)c(=O)c23)C1 (stereo unspecified)	0	-3	10	-8	1
COc1ccccc1COC(=O)c1ccc(S(=O)(=O)N2CCOCC2)cc1	-20	·	·	·	·
O=C(c1ccc(F)cc1)N1CCN2C(=O)c3ccccc3C12c1ccc(Cl)cc1 (stereo unspecified)	-9	16*	-1	-24	-12
CC(=O)C1=C(C)OC(N)=C(C#N)C1c1cccc([N+](=O)[O-])c1 (stereo unspecified)	6	33*	-9	10	-15
CC(/C=C1\SC(=O)N(CC(=O)Nc2ccc(O)cc2)C1=O)=C\c1ccccc1	7	9	-2	4	28*
CCC(=O)N1CCN(c2ccc(Cl)cc2NC(=O)Cc2ccccc2)CC1	-29	17*	-4	-31	1
CCOc1ccc(S(=O)(=O)NCCC(=O)Nc2cccc(C(=O)OC)c2)cc1	-2	-2	-6	-24	-4
CC(C)(C)c1ccc(C2SCC(=O)N2c2cccc(C(=O)O)c2)cc1 (stereo unspecified)	2	22	24	-26	-1
O=C(Nc1ccc2ccccc2c1)c1ccc(Cl)cc1Cl	-10	10	0	-2	-6
COc1ccc(CNC(=O)CN2C(=O)COc3ccc(S(=O)(=O)N4CCCCC4)cc32)cc1	3	-8	-6	-23	-2
COc1ccccc1N(CC(=O)NCCSc1ccccn1)S(=O)(=O)c1ccccc1	-8	-11	-11	-35	-3
N=c1n(CCN2CCCCC2)c2ccccc2n1CC(O)c1ccc(Cl)c(Cl)c1 (stereo unspecified)	-16	36*	-14	34	3
